# APP 5'UTR act: activates APP 5'UTR luciferase reporter; SH-SY5Y APP 5'UTR luciferase reporter, luminescence; zero percent = DMSO vehicle wells; actives 1% (n = 190,000); activation, % at 2 µM;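 active = activation above a set limit, based on mean plus 3 SD of controls, cut at about 140% in these data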
# FLuc inh counter: Photinus pyralis luciferase inhibition counter-screen. inhibition, % at 10 µM. actives 1.5% (n = 200,000). P08659. ATPLite firefly luciferase biochemical luminescence, 10 min;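 active = inhibition above about 50% when tested at 10 µM, limit read from the data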
# FLuc stim CS: affects firefly luciferase, flagging false hits in luciferase stimulation screens | 200,000 tested, under 10 active | activation factor at 10 µM | AID 1027 | P08659 | ATPlite luciferase biochemical, luminescence, 10 min; 0 = ATP-free wells, 1 = DMSO control;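 active = luciferase activation factor, scaled between plate controls, of at least 2 with compound at 10 µM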
#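 System: luciferase plus luciferin reagent, cell-free; medium: PBS as buffer for the ATP substrate; dosing: test compounds dosed from 2 mM stocks in 100% DMSO; timing: 10 min post-reagent at room temperature; measured by: luminescence measurement of luciferase light output; evaluation: luciferase activation, seen as luminescence increase over controls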
# NF-kB neuron act: raises NF-kB expression in human neuronal cells; NF-kB reporter expression; hits give high values; fold change at 12.5 µM; actives 1.6% (n = 190,000); in the data active = fold change above about 3.3
# C8 TRAIL sens: sensitizes caspase-8 expressing cells to TRAIL. NB7+C8 cells + TRAIL, ATPlite viability luminescence. inhibition (viability loss, TRAIL sensitization), % at 10 µM. actives 1% (n = 360,000);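 active = compounds causing at least 50% loss of cell viability in the single-dose screen, relative to plate controls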
# PPC-1+TRAIL kill: compounds killing PPC-1 cancer cells with TRAIL present (potentiator screen, no TRAIL-free arm); cell killing (% activity), % at 4 µM or 5 µM; PPC-1 cells + TRAIL, ATPLite viability luminescence; actives 0.41% (n = 220,000); AID 1443;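 active = cell killing above 50% in the first pass at 4 µM, then a duplicate retest at 5 µM averaging 50% or more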;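 note: plate controls were cells with TRAIL plus DMSO for no effect and medium-only wells lacking cells for full effect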
# PPC-1 tox: PPC-1 cell cytotoxicity; shares compounds with PPC-1+TRAIL kill; PPC-1 viability, ATPlite luminescence, overnight; cytotoxicity, % at 5 µM; actives 50% (n = 1,200);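 active = reconfirmed compounds whose average cytotoxicity reaches 50% or more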;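 note: 0% = DMSO-treated cells and 100% = wells holding medium but no cells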
# * hit, by the source's call; . = not tested or not shown. Hits are enriched below; roughly 2.2% of the tested compounds scored in any of these assays.
SMILES,APP 5'UTR act,FLuc inh counter,FLuc stim CS,NF-kB neuron act,C8 TRAIL sens,PPC-1+TRAIL kill,PPC-1 tox
Cc1ccc(-c2nc(N/N=C/c3cccnc3)c3ccccc3n2)cc1,26.2,97.4*,0,2.07,91.1*,90.5*,85.2*
CCn1nnc(NC(=O)c2ccc(Br)o2)n1,.,.,.,.,-8.3,.,.
COC(=O)c1ccc(CCc2cc(O)ccc2O)cc1,.,.,.,.,46.6,.,.
CC(=O)SCC(=O)N=c1sc2cc(F)ccc2n1C,-7.8,4.7,1,1.3,-16.3,-2.7,.
O=c1c2c(-c3ccccc3)csc2nc2c3ccccc3c(NCCN3CCOCC3)nn12,13.4,-0.4,1,2.26,72.4*,-6.0,6.0
c1ccc(-c2noc(CN3CCN(c4cnccn4)CC3)n2)cc1,9.4,-3.0,1,.,-0.7,19.5,.
O=C(Nc1cccc(F)c1)N1CCc2nc(NCc3cccc(Oc4ccccc4)c3)ncc2C1,.,.,.,.,-4.8,.,.
COc1cc(SC)ccc1C(=O)Nc1ccc(Br)cn1,.,.,.,.,86.5*,88.5*,88.2*
CC(C)(C)C(=O)Nc1cc2nn(-c3ccccc3)nc2cc1Cl,8.5,97.1*,0,0.17,93.1*,96.2*,96.3*
O=C(Nc1ccc2c(c1)OCO2)N1CCN(Cc2ccco2)CC1,100.8,91.5*,0.1,2.12,72.7*,76.3*,73.8*
CC(=O)OC(Cn1nc(C)cc1C)c1ccccc1 (stereo unspecified),-5.7,-5.8,1.1,1.21,-1.2,3.8,0.2
Fc1ccc(-c2cnn3c(-c4cccs4)ccnc23)cc1,220.0*,83.4*,0.2,6.73*,67.7*,59.4*,52.8*
Cc1ccc(CSc2sc(C(=O)c3ccccc3)c(N)c2C#N)cc1,11.2,-8.7,1.1,1.27,-5.1,-0.6,.
CCOC(=O)c1nncc(-c2ccccc2)n1,.,.,.,.,-5.9,.,.
Cc1nc2cc(-c3ccccc3)sc2c(=O)n1N,-26.2,88.8*,0.1,0.83,75.7*,65.3*,63.7*
Cc1ccccc1NC(=O)/C=C/c1cccs1,59.8,21.1,0.8,.,7.3,2.5,.
O=c1c(O)c(-c2cccs2)oc2ccccc12,1.4,-5.1,1.1,1.08,-0.8,12.4,.
Cc1cc(NC(=O)C2CC(=O)N(c3cccc(Cl)c3)C2)no1 (stereo unspecified),.,.,.,.,6.5,.,.
CN1C(=O)C(C)(C)c2cc(S(=O)(=O)N3CCCC(C(=O)NCc4ccccc4Cl)C3)ccc21 (stereo unspecified),.,.,.,.,15.2,.,.
Nc1nc(SCC(=O)N2N=C(c3ccc(Cl)cc3)CC2c2ccco2)n[nH]1 (stereo unspecified),.,.,.,.,3.7,-3.8,.
O=c1c(Br)c(N2CCCC2)cnn1-c1ccccc1,93.2,27.5,0.7,2.71,6.5,27.1,.
Cc1cccc(N2CCN(C(=O)C3CC(=O)N(C4CCCC4)C3)CC2)c1C (stereo unspecified),.,.,.,.,12.4,.,.
CC1CCCCN1CC(=O)Nc1ccccc1Sc1ccccc1 (stereo unspecified),-3.1,-17.1,1.2,1.03,7.3,11.5,.
C[C@@H]1CN([C@H](C)CO)C(=O)CCCn2nncc2CO[C@H]1CN(C)Cc1ccccc1,.,.,.,.,-19.2,.,.
CCOC(=O)c1c(N)sc(C(=O)OCCOC)c1C,21.5,4.2,1,1.27,-6.6,9.2,.
O=C(Nc1cccnc1)c1ccc([N+](=O)[O-])s1,.,.,.,.,14.9,.,.
CCOC(=O)C1(C)CCCN1C(=O)c1ccc2ccccc2c1 (stereo unspecified),.,.,.,.,9.5,.,.
CCCCCCCC/C=C\CCCCCCCC(=O)O,.,.,.,.,3.1,5.7,.
CC(C)c1ccc(NC(=O)c2csnn2)cc1,86.5,68.5*,0.3,7.58*,49.3,41.0,39.8
COc1ccc(-c2cn3cc(C)ccc3n2)cc1F,146.6*,93.4*,0.1,2.44,72.8*,74.0*,74.4*
